This assay addresses Serotonin 3 (5-HT3) receptor (Rattus norvegicus) (UniProt P35563+Q9JJ16). In words: In vivo 5-hydroxytryptamine 3 receptor (5-HT 3 receptor) antagonistic activity expressed as ability to inhibit Bezold-Jarich reflex evoked by 5-HT in rats. Type of assay: functional, organism-based. A digest of the protocol:
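Male rats (260-290 g) anesthetized with urethane (1.25 g/kg ip), with blood pressure and heart rate recorded. A submaximal 5-HT dose (6 µg/kg iv) was given repeatedly, and the heart-rate change was quantified. Compound was given iv before 5-HT. ID50 is the dose reducing the 5-HT-evoked response to 50% of the control response.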

Structures are written as SMILES. Where only a bound is given, the exact number is not on record here.

Drawing on ChEMBL document CHEMBL1124839, “5-Hydroxytryptamine (5-HT3) receptor antagonists. 3. Ortho-substituted phenylureas” (J Med Chem, 1990), this text covers ID50 for 27 compounds.

`COc1ccc(O)cc1NC(=O)NC1CC2CCC(C1)N2C` (configuration not stated) came in with an ID50 of more than 10 µg/kg. `COc1ccc([N+](=O)[O-])cc1NC(=O)NC1CC2CCC(C1)N2C` (configuration not stated) yielded an ID50 of more than 10 µg/kg. As for `COc1ccccc1NC(=O)NC1CC2CCC(C1)N2C` (configuration not stated), the figure is 2.5 µg/kg. As for `COc1ccccc1NC(=O)NC1CC2CCCC(C1)N2C` (stereo in doubt; 6c), the figure is 7.5 µg/kg; as for `CN1C2CCC1CC(NC(=O)Nc1ccccc1S(=O)(=O)N(C)C)C2` (configuration not stated), 2.2 µg/kg; as for `COC(=O)c1ccccc1NC(=O)NC1CC2CCC(C1)N2C` (configuration not stated), 2.1 µg/kg. As for `CN1C2CCC1CC(NC(=O)Nc1ccccc1Oc1ccccc1)C2` (configuration not stated), the figure is 5.4 µg/kg. The compound `CN1C2CCC1CC(NC(=O)Nc1ccccc1O)C2` (configuration not stated) had an ID50 of 11.6 µg/kg. As for `COc1ccccc1NC(=O)OC1CC2CCC(C1)N2C` (configuration not stated), the figure is 2.4 µg/kg; as for `CN(C)C(=O)c1ccccc1NC(=O)NC1CC2CCC(C1)N2C` (configuration not stated), more than 10 µg/kg.

Compound `CCCCOc1ccccc1NC(=O)NC1CC2CCC(C1)N2C` (configuration not stated) showed an ID50 of 8.3 µg/kg.

For the compound `COc1ccc(C)cc1NC(=O)NC1CC2CCC(C1)N2C` (configuration not stated), the ID50 was more than 10 µg/kg. On to `COc1ccc(OC)c(NC(=O)NC2CC3CCC(C2)N3C)c1` (configuration not stated), for which the ID50 was more than 10 µg/kg. `CN1C2CCC1CC(NC(=O)Nc1ccccc1OC(C)(C)C)C2` (configuration not stated) yielded an ID50 of more than 10 µg/kg. `CCOC(=O)c1ccccc1NC(=O)NC1CC2CCC(C1)N2C` (configuration not stated) gave an ID50 of 5.2 µg/kg.

On to `CSc1ccccc1NC(=O)NC1CC2CCC(C1)N2C` (configuration not stated), for which the ID50 was 12.7 µg/kg. The value for `COc1ccccc1NC(=O)NC1CC2CCCC(C1)N2C` (stereo in doubt; 11c) was more than 100 µg/kg; that for `CCOc1ccccc1NC(=O)NC1CC2CCC(C1)N2C` (configuration not stated) was 3.1 µg/kg; that for `COc1cc(F)ccc1NC(=O)NC1CC2CCC(C1)N2C` (configuration not stated) was more than 10 µg/kg. As for `CN1C2CCC1CC(NC(=O)Nc1ccccc1OCc1ccccc1)C2` (configuration not stated), the figure is 5.2 µg/kg; as for `COCc1ccccc1NC(=O)NC1CC2CCC(C1)N2C` (configuration not stated), 13.4 µg/kg; as for `COc1ccc(NC(=O)NC2CC3CCC(C2)N3C)c(OC)c1` (configuration not stated), more than 10 µg/kg.

As for `CC(C)Oc1ccccc1NC(=O)NC1CC2CCC(C1)N2C` (configuration not stated), the ID50 stood at 4.2 µg/kg. The value for `CCCOc1ccccc1NC(=O)NC1CC2CCC(C1)N2C` (configuration not stated) was 9.8 µg/kg. The value for `COc1ccc(F)cc1NC(=O)NC1CC2CCC(C1)N2C` (configuration not stated) was 7 µg/kg; that for `C=CCOc1ccccc1NC(=O)NC1CC2CCC(C1)N2C` (configuration not stated) was 2.6 µg/kg.

Consider `CCC(C)Oc1ccccc1NC(=O)NC1CC2CCC(C1)N2C` (configuration not stated), for which the ID50 is 2.7 µg/kg.
